Compounds with a hit are over-represented: about 6.4% of the library has one in this group of screens.
Lung fibro prol: blocks proliferation of human lung fibroblasts. LL 47 human lung fibroblast viability, ATP luminescence; hits give low values. AID 719. 85,000 compounds, 1.1% hits. viability, % at 10 µM;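 active = viability at or below 50% in the single dose screen; inactive = viability above 50%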;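 note: compound exposure lasted 72 h before the ATP readout; 100% = median luminescence of untreated cell-only wells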
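Signal: luminescent ATP detection, CellTiter-Glo; assay system: LL 47 human lung fibroblasts; input: 1,150 cells/well; incubation: overnight cell rest, 72 h compound treatment at 37 °C; measure: % viability versus median cells-only luminescence; medium: IMEM growth medium with 15% fetal bovine serum; dosing: compound addition at 0.1% DMSO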
Jurkat viability: reduces viability or proliferation of Jurkat cells. Jurkat E6.1 viability, ATP luminescence, 48 h. inhibition, % at 4 µM. 56,000 compounds, 1.2% hits. AID 463;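 active = inhibition above the mean inhibition of all tested compounds plus 3 SD, cut at about 28% in these data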
Ecoli tolC: E. coli tolC mutant growth inhibition | E. coli BW25113 tolC mutant growth, OD615 | 65,000 compounds, 2.2% hits | growth inhibition, % at 10 µM (by protocol);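 active = growth inhibition at or above a cutoff equal to the mean over every tested compound plus 3 SD, cut at about 60% in these data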;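 note: growth measured after 20 h incubation at 37 °C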
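Assay system: tolC-deleted E. coli BW25113. Medium: kanamycin-containing LB broth (50 µg/mL). Dosing: 10 µM final, single dose. Timing: bacterial growth with compound for 20 h at 37 °C. Detection: A615 absorbance measurement. Read-out basis: growth inhibition in percent.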
HUVEC prolif 384: human endothelial cell proliferation inhibition. viability, % at 10 µM (by protocol). 86,000 compounds, 1.1% hits. HUVEC proliferation, CellTiter-Glo luminescence, 72 h; hits give low values;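 active = viability at or below 30%; inactive = viability above 30%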;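 note: 100% = median luminescence of DMSO-only cell control wells on each plate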
E coli WT exp: blocks growth of wild type E. coli BW25113; OD600 absorbance; growth inhibition, % at 100 µM; 98,000 compounds, 0.15% hits; AID 710;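 active = growth inhibition above about 50% at one test dose, limit read from the data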;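 note: growth measured after 20 h incubation at 37 °C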
H69AR inhibit: growth inhibitors of human H69AR lung tumor cells; H69AR lung tumor viability, ATP luminescence, 72 h; hits give low values; viability, % at 10 µM; 85,000 compounds, 6% hits; AID 598;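 active = viability at or below 40%; inactive = viability above 40%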;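 note: multidrug resistant small cell line overexpressing MRP-1 efflux transporter; 100% = mean luminescence of untreated control wells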
* marks the source's active call; other numbers are inactive results; . = no result shown.

SMILES	Lung fibro prol	Jurkat viability	Ecoli tolC	HUVEC prolif 384	E coli WT exp	H69AR inhibit
Cn1c(O)c(/C=N/c2ccccn2)c(=O)n(C)c1=O	100	.	-8	90	-4	84
CN1C[C@H](CNC(=O)OCc2ccccc2)C[C@@H]2c3cccc4c3c(cn4C)C[C@H]21	76	.	11	3.9*	.	1.7*
CCCCCCCC(=O)NC(Oc1ccccc1[N+](=O)[O-])C(Cl)(Cl)Cl (centres undefined)	97	.	.	105	3	94
CC1CCC/C=C/C2CC(O)CC2C(O)/C=C/C(=O)O1 (centres undefined)	11*	.	.	8.3*	-2	2.9*
CN(C)C(=O)On1c(-c2ccccc2)nc2ccc(Cl)cc21	90	.	.	98	12	38*
CC(C)OCCCNC(=O)c1c(N)n(Cc2cccs2)c2nc3ccccc3nc12	81	-2	17	35	-10	98
CN1CCN(c2ccc(NC(=O)Oc3ccccc3)cc2)CC1	101	.	.	89	6	99
Fc1ccc2c(c1)nnn2C1CCN(Cc2ccccc2)CC1	103	6	-8	93	8	81
C[C@H]1CCC/C=C/C2C[C@H](O)CC2[C@H](O)/C=C/C(=O)O1 (some centres undefined)	.	.	6	.	.	.
CCCC(=O)OCC[N+](C)(C)C	92	.	2	100	.	101
COc1ccc(CCNCc2ccc(OC)c(OC)c2OC)cc1	92	.	.	88	2	90
C[N+]12CCC(CC1)C(C(O)(c1ccccc1)c1cccs1)C2 (centres undefined)	.	.	.	.	2	.
Nc1c(C(=O)OCC2CCCO2)c2nc3ccccc3nc2n1Cc1cccs1 (centres undefined)	97	0	32	60	4	39*
COc1ccccc1N=Cc1c(O)n(C)c(=O)n(C)c1=O	93	-1	-12	97	4	1.3*
O=C1NC(=O)C2(Cc3ccccc3N3CCCC32)C(=O)N1c1ccccc1 (centres undefined)	90	-8	0	87	-9	102
COc1cccc(OCC(=O)N2CCN(C)CC2)c1	.	1	-11	96	4	69
O=C1NC(=O)C2(Cc3ccccc3N3CCOCC32)C(=O)N1c1ccccc1 (centres undefined)	94	.	.	72	7	19*
N=c1c[n+](CC23CC4CC(CC(C4)C2)C3)[n-]o1	.	2	-9	.	14	.
COC(=O)CCCNC(=O)CN1CC(c2ccccc2)CC1=O (centres undefined)	111	-6	-10	100	6	103
O=C(Nc1ccncc1)c1c(O)c2ccccc2n(Cc2ccccc2)c1=O	92	.	11	99	.	17*
CCCCn1c(=O)c(C(=O)Nc2ccccc2S(N)(=O)=O)c(O)c2ccccc21	104	-4	98*	74	-4	23*
CC1(C)CC(=O)C(C=NCCN2CCN(C(=O)Cc3ccc(F)cc3)CC2)=C(O)C1	93	.	9	94	0	80
C[C@H]1CCC[C@@H](O)CCC/C=C/c2cc(O)cc(O)c2C(=O)O1	70	.	26	34	2	6.5*
CN(C)c1ccc(C(=O)c2ccc(N(C)C)cc2)cc1	55	.	.	41	-3	16*
O=C1c2ccccc2C(=O)N1Cc1nc2ccccc2c(=O)n1-c1ccc(Br)cn1	108	3	8	90	1	91
SMILES	Lung fibro prol	Jurkat viability	Ecoli tolC	HUVEC prolif 384	E coli WT exp	H69AR inhibit
CCCCn1c(=O)c(C(=O)NCc2ccncc2)c(O)c2ccccc21	100	3	54	123	11	75
CCN(CC)CCN=Cc1c(O)n(Cc2ccccc2)c(=O)[nH]c1=O	100	.	.	99	6	100
CC1(C)CN=C(Nc2ccccc2C(F)(F)F)S1	98	2	-14	94	3	94
CCCCCCn1c(=O)c(C(=O)Nc2ccncc2)c(O)c2ccccc21	55	-4	27	63	.	12*
C[C@H]1CCC[C@H](O)CCCCCc2cc(O)cc(O)c2C(=O)O1	85	3	12	47	-1	32*
CCCCNC(=O)c1c(N)n(CCCOC)c2nc3ccccc3nc12	.	.	22	.	7	.
CN1CSC(=S)N(C)C1	99	.	-7	102	-1	28*
O=C(Nc1cccnc1)c1c(O)c2c(n(Cc3ccccc3)c1=O)CCCC2	103	6	36	94	-7	86
